Calls of active or inactive are those of the source. The calls are words filed in the database; no cut-off is given here.
Assays:
[1] = tested on: MCF7; test: Antiproliferative activity against human MCF7 cells assessed as inhibition of cell growth incubated for 48 hrs by MTT assay; format: functional, cell-based; details: MCF7, 48 h
How it was run: (§1)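 MTT read-out. Cells seeded at 5.0 × 10⁴ cells/ml and cultured 24 h, then exposed to the drug over a range of concentrations for 48 h, with matching DMSO as control. MTT (5 mg/ml) added for 4 h, supernatant removed, formazan dissolved in DMSO, OD read at 570 nm. Run in triplicate, mean ± SD (n = 3).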

[2] = tested on: HOS; test: Antiproliferative activity against human HOS cells assessed as inhibition of cell growth incubated for 48 hrs by MTT assay; format: functional, cell-based; how it was run: as §1
[3] = tested on: HepG2; test: Antiproliferative activity against human HepG2 cells assessed as inhibition of cell growth incubated for 48 hrs by MTT assay; format: functional, cell-based; details: HepG2, 48 h; how it was run: as §1
[4] = biological target: T1, Hsp90 co-chaperone Cdc37 (Homo sapiens) (UniProt Q16543); test: Binding affinity to Cdc37 in human A549 cells assessed as inhibition of HSP90-Cdc37 interaction by measuring decrease in Akt phosphorylation level at 5 uM incubated for 12 hrs by Western blot analysis; format: cell-based
T1 sequence (whole entry): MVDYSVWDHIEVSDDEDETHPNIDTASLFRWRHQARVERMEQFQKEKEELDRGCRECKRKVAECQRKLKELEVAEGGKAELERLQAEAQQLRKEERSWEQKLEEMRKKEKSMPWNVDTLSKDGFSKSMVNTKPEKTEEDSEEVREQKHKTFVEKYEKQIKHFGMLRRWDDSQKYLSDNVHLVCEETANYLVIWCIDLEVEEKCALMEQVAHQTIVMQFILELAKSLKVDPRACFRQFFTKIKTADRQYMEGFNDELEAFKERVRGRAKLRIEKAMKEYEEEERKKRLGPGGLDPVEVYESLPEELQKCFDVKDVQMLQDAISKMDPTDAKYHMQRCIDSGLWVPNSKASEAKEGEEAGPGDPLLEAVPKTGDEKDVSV
How it was run: (§2)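 A549 cells seeded 5×10^5 per 6 cm dish, grown 12 h, then exposed to compound or DMSO for 12 h. Lysates adjusted to 3 mg/ml protein (BCA), run on 10% SDS-PAGE, immunoblotted for p-Akt and Cdk4. Band levels quantified against Hsp90 loading control. Three separate experiments, mean ± SD.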

[5] = biological target: T1, Hsp90 co-chaperone Cdc37 (Homo sapiens); test: Binding affinity to Cdc37 in human A549 cells assessed as inhibition of HSP90-Cdc37 interaction by measuring decrease in CDK4 protein level at 5 uM incubated for 12 hrs by Western blot analysis; format: cell-based; how it was run: as §2
[6] = tested on: A549; test: Antiproliferative activity against human A549 cells assessed as inhibition of cell growth at 0.5 uM incubated for 48 hrs in presence of methyl thioglycolate by MTT assay relative to control; format: functional; details: A549, 48 h, read-out: GI
[7] = biological target: T1, Hsp90 co-chaperone Cdc37 (Homo sapiens); test: Binding affinity to Cdc37 in human A549 cells assessed as inhibition of HSP90-Cdc37 interaction by measuring decrease in Akt phosphorylation level incubated for 12 hrs by Western blot analysis; format: cell-based
How it was run: (§3)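 A549 cells (5×10^5 per 6 cm dish) were allowed to settle 12 h, then treated with DMSO or compound at the indicated concentrations for 12 h. Lysates were adjusted to 3 mg/ml protein by BCA and resolved on 10% SDS-PAGE, then Western blotted. β-actin or Hsp90 served as the loading control. Three separate experiments, mean ± SD.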

[8] = biological target: T1, Hsp90 co-chaperone Cdc37 (Homo sapiens); test: Binding affinity to Cdc37 in human A549 cells assessed as inhibition of HSP90-Cdc37 interaction by measuring increase in BAX protein level at 1.25 to 5 uM incubated for 12 hrs by Western blot analysis; format: cell-based; how it was run: as §3
[9] = tested on: A549; test: Induction of mitochondrial membrane potential loss in human A549 cells assessed as cells with depolarized mitochondria by measuring increase in J-monomer green fluorescence intensity at 0.2 uM incubated for 24 hrs by JC1 staining based fluorescence microscopic method (reference value: 1.5%); format: functional
[10] = tested on: A549; test: Induction of morphological apoptosis in human A549 cells assessed as increase in cells with chromatin condensation at 0.3 to 1.2 uM incubated for 48 hrs by Hoechst 33342 and PI staining based fluorescence microscopic method; format: functional, cell-based
How it was run: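 A549 cells (4×10^5 per 6 cm dish) were grown 24 h, then exposed to compound at the indicated concentrations or DMSO for 48 h. After PBS washes, cells were stained with Hoechst 33342 (10 µg/ml) plus PI for 5 min at room temperature in the dark and imaged by fluorescence microscopy for nuclear morphology.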

[11] = tested on: A549; test: Induction of apoptosis in human A549 cells assessed as late apoptotic cells at 0.3 uM incubated for 48 hrs by Annexin V-FITC and PI staining based flow cytometric analysis (reference value: 3.0%); format: functional
[12] = tested on: A549; test: Induction of apoptosis in human A549 cells assessed as necrotic cells at 0.3 uM incubated for 48 hrs by Annexin V-FITC and PI staining based flow cytometric analysis (reference value: 1.0%); format: functional
[13] = tested on: A549; test: Induction of apoptosis in human A549 cells assessed as early apoptotic cells at 1.2 uM incubated for 48 hrs by Annexin V-FITC and PI staining based flow cytometric analysis (reference value: 0.5%); format: functional
How it was run: (§4)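 A549 cells (4×10^5 per 6 cm dish) cultured 24 h, then treated 48 h with compound or DMSO. Cells gently harvested, washed twice in cold PBS, resuspended in binding buffer with Annexin V and PI, stained 15 min at room temperature in the dark, analysed by flow cytometry. Mean ± SD, n = 3.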

[14] = tested on: A549; test: Induction of apoptosis in human A549 cells assessed as late apoptotic cells at 1.2 uM incubated for 48 hrs by Annexin V-FITC and PI staining based flow cytometric analysis (reference value: 3.0%); format: functional; how it was run: as §4
[15] = tested on: A549; test: Induction of apoptosis in human A549 cells assessed as necrotic cells at 1.2 uM incubated for 48 hrs by Annexin V-FITC and PI staining based flow cytometric analysis (reference value: 1.0%); format: functional; how it was run: as §4
[16] = tested on: A549; test: Induction of apoptosis in human A549 cells assessed as increase in late apoptotic cells incubated for 48 hrs by Annexin V-FITC and PI staining based flow cytometric analysis; format: functional, cell-based
[17] = tested on: A549; test: Induction of cell cycle arrest in human A549 cells assessed as accumulation at S phase at 0.2 uM incubated for 24 hrs by PI staining based flow cytometric analysis (reference value: 27.59%); format: functional
How it was run: (§5)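 A549 cells (4×10^5 per 6 cm dish) were grown 24 h, then exposed to compound (0.2, 0.4, 0.8 μM) or DMSO for 24 h. Cells fixed in 75% ethanol at −20 °C for at least 12 h, treated with RNase A at 37 °C for 30 min, then stained with PI for 15 min in the dark. Analysed by flow cytometry, mean ± SD, n = 3.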

[18] = tested on: A549; test: Induction of cell cycle arrest in human A549 cells assessed as increase in accumulation at G0/G1 phase incubated for 24 hrs by PI staining based flow cytometric analysis; format: functional; how it was run: as §5
[19] = Binding affinity to DTT in DMSO-d6 with retention of CA moiety at 0.02 mmol incubated for 20 mins in ultrasound by 1H NMR-spectroscopic analysis
[20] = tested on: A549; test: Induction of mitochondrial membrane potential loss in human A549 cells assessed as cells with hyperpolarized mitochondria by measuring decrease in J-aggregates red fluorescence intensity at 0.2 uM incubated for 24 hrs by JC1 staining based fluorescence microscopic method (reference value: 98.4%); format: functional; set-up: scale not given: the % may be the effect or the level left

`CC1=C(O)C(=O)C=C2C1=CC=C1[C@@]2(C)CC[C@@]2(C)[C@@H]3C[C@](C)(C(=O)OCCCOC(=O)/C=C(\C#N)c4ccc(F)cc4)CC[C@]3(C)CC[C@]12C` gave an IC50 [1] of 640 nM, an IC50 [2] of 900 nM and an IC50 [3] of 940 nM. The inhibition [4] was “Active”, the inhibition [5] was “Active” and the inhibition of growth at 0.5 µM [6] was 68.3%. For the same compound, the inhibition [7] was “Dose-dependent effect”, the inhibition [8] was “Active” and the Activity [9] was 15.7%. For the same compound, the Activity [10] was “Active”, the Activity [11] was 9.3% and the Activity [12] was 3.3%. For the same compound, the Activity [13] was 7.4%, the Activity [14] was 25.2% and the Activity [15] was 8.2%. The Activity [16] was “Dose-dependent effect”, the Activity [17] was 26.39% and the Activity [18] was “Dose-dependent effect”. The Activity [19] was “Active” and the Activity [20] was 84.2%.
